Inhibition data for four compounds are collected here from ChEMBL document CHEMBL5696442, “Discovery of type II inhibitors of TGFβ-activated kinase 1 (TAK1) and mitogen-activated protein kinase kinase kinase kinase 2 (MAP4K2)” (J Med Chem, 2015).

The target of assay [1] is T1, Mitogen-activated protein kinase 14 (Homo sapiens, UniProt Q16539). Briefly: Inhibition of p38 alpha Lys2 labeling site in human Huh-7 cell lysate at 1 uM by KiNativ Profiling analysis relative to control. Format: subcellular.
Assay [2] concerns the target Serine/threonine-protein kinase WNK1 (Homo sapiens) (UniProt Q9H4A3). Briefly: Inhibition of Wnk1 Lys2 labeling site in human A-375 cells at 5 uM by KiNativ Profiling analysis relative to control. The assay is classed as cell-based.
The target in assay [3] is T2, Serine/threonine-protein kinase Nek9 (Homo sapiens) (UniProt Q8TD19).
T2 sequence (whole entry): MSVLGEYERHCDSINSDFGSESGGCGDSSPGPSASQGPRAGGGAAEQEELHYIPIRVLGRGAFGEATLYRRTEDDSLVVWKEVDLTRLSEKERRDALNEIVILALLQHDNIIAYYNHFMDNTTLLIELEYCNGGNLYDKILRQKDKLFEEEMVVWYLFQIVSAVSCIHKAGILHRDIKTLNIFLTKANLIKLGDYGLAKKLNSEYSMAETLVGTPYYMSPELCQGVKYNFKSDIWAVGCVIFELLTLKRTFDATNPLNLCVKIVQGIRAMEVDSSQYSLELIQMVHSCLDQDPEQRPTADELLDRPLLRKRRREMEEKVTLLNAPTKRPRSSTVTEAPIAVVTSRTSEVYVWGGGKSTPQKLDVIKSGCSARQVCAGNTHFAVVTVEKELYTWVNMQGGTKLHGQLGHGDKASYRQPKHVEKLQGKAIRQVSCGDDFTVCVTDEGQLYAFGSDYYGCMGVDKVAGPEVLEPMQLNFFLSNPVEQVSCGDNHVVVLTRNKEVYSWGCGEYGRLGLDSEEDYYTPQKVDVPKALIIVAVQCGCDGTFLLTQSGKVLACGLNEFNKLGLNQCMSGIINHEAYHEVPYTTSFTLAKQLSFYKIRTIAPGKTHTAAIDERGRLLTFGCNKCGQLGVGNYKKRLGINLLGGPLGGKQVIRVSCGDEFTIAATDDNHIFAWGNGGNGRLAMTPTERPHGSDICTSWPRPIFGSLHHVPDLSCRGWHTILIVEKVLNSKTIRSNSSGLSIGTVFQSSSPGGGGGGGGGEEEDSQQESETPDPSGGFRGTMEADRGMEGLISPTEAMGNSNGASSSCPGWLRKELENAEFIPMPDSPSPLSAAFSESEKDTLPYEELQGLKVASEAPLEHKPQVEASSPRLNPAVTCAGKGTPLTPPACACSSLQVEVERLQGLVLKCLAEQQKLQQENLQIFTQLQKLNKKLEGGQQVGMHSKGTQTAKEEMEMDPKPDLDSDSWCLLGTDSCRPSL
Briefly: Inhibition of NEK9 Lys1 labeling site harbouring RTEDDSLVVWKEVDLTR in human A-375 cells at 5 uM by KiNativ Profiling analysis relative to control. The assay is classed as cell-based.

In assay [4] the target is T3, DNA-PK/Ku70/Ku85 (Homo sapiens) (UniProt P78527+P12956+P13010). Nature of the assay: Inhibition of DNAPK ATP labeling site harbouring GHDEREHPFLVKGGEDLRQDQR in human A-375 cells at 5 uM by KiNativ Profiling analysis relative to control. The assay is classed as cell-based. The procedure, abridged: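 Live A375 melanoma cells were treated with compound at 0.5 or 5 μM, then lysed. Lysates were labeled with a lysine-reactive ATP or ADP-biotin probe. The read-out was protection of each kinase probe-labeling site from labeling, relative to control.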

Assay [5] deals with Serine/threonine-protein kinase WNK2 (Homo sapiens) (UniProt Q9Y3S1). Briefly: Inhibition of Wnk2 Lys2 labeling site in human A-375 cells at 0.5 uM by KiNativ Profiling analysis relative to control. The assay is classed as cell-based.
Assay [6] concerns the target Calcium/calmodulin-dependent protein kinase type 1 (Homo sapiens) (UniProt Q14012). Nature of the assay: Inhibition of CAMK1 alpha Lys1 labeling site in human A-375 cells at 0.5 uM by KiNativ Profiling analysis relative to control. The assay is classed as cell-based. The procedure, abridged:
(§1)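 Intact A375 melanoma cells were treated with compound at 5 or 0.5 μM, then lysed. Lysate kinases were labeled with a lysine-reactive ATP or ADP-biotin probe (KiNativ). Inhibition is read as protection of each kinase labeling site from probe labeling.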

The target in assay [7] is T3, DNA-PK/Ku70/Ku85 (Homo sapiens). Nature of the assay: Inhibition of DNAPK ATP labeling site harbouring KGGSWIQEINVAEKNWYPR in human A-375 cells at 0.05 uM by KiNativ Profiling analysis relative to control. The assay is classed as cell-based.
Assay [8] deals with Tyrosine-protein kinase ABL2 (Homo sapiens, UniProt P42684). Briefly: Inhibition of ARG Lys1 labeling site in human A-375 cells at 0.5 uM by KiNativ Profiling analysis relative to control. The assay is classed as cell-based. The procedure, abridged:
as §1

The target in assay [9] is T1, Mitogen-activated protein kinase 14. Briefly: Inhibition of p38 alpha in human A-375 cells at 5 uM by KiNativ Profiling analysis relative to control. Format: cell-based.
For assay [10], the target named is Serine/threonine-protein kinase 26 (Homo sapiens) (UniProt Q9P289). Briefly: Inhibition of MST4 Lys2 labeling site in human A-375 cells at 0.5 uM by KiNativ Profiling analysis relative to control. Format: cell-based.
Assay [11] has as its target Mitogen-activated protein kinase 10 (Homo sapiens, UniProt P53779). Nature of the assay: Inhibition of JNK3 Lys2 labeling site in human A-375 cells at 0.5 uM by KiNativ Profiling analysis relative to control. Format: cell-based.
Assay [12] concerns the target T4, Aurora kinase A (Homo sapiens) (UniProt O14965).
T4 sequence (whole entry): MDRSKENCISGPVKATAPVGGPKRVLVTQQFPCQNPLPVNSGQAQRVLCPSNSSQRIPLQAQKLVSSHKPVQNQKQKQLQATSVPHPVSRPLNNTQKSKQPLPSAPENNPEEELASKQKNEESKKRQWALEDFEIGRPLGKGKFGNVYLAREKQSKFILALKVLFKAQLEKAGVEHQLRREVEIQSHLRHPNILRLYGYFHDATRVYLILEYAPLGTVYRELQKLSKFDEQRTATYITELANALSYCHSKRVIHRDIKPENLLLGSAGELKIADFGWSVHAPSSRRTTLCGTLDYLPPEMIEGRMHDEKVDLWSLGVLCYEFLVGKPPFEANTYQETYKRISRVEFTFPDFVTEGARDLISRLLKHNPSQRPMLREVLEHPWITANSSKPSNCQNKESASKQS
Nature of the assay: Inhibition of AurA ATP Loop labeling site in human A-375 cells at 0.5 uM by KiNativ Profiling analysis relative to control. The assay is classed as cell-based. The procedure, abridged:
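Live A375 melanoma cells were treated with compound at 5 or 0.5 μM, then lysed. The lysates were labeled with a lysine-reactive ATP or ADP-biotin probe. Kinase protection from probe labeling was measured by KiNativ.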

In assay [13] the target is Cyclin-dependent kinase 17 (Homo sapiens) (UniProt Q00537). Nature of the assay: Inhibition of PCTAIRE2 Lys1 labeling site harbouring SKLTENLVALKEIR in human A-375 cells at 0.5 uM by KiNativ Profiling analysis relative to control. The assay is classed as cell-based.
A further assay relates to GEN2.2. Briefly: Inhibition of CL097 induced JNK1/2 phosphorylation level in human GEN2.2 cells at 1 uM preincubated with compound for 1 hr followed by CL097 stimulation and measured after 30 mins by Western blot analysis. The assay is classed as functional, cell-based. The essentials: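 Gen2.2 cells were pretreated with compound at 1 μM for 1 h, then stimulated with CL097 for 30 min. Lysates were analysed by Western blot for phosphorylation of p105, p38 and JNK1/2.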
In general terms: In western blotting, separated proteins are transferred to a membrane and probed.

Structures are written as SMILES. Calls of active or inactive are those of the source. No cut-off for these calls is given here.

T1 sequence (Q16539 whole entry): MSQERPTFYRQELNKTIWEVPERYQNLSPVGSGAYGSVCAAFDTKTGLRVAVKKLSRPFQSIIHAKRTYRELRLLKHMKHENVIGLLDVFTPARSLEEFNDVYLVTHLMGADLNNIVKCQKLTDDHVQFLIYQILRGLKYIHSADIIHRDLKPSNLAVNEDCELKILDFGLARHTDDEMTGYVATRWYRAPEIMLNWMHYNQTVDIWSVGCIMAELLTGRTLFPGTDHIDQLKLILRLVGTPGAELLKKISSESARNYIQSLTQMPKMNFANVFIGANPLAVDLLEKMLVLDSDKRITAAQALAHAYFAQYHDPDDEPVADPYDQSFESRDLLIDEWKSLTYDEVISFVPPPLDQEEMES
Sequence of Serine/threonine-protein kinase WNK1 (Homo sapiens) (Q9H4A3 whole entry, looked up): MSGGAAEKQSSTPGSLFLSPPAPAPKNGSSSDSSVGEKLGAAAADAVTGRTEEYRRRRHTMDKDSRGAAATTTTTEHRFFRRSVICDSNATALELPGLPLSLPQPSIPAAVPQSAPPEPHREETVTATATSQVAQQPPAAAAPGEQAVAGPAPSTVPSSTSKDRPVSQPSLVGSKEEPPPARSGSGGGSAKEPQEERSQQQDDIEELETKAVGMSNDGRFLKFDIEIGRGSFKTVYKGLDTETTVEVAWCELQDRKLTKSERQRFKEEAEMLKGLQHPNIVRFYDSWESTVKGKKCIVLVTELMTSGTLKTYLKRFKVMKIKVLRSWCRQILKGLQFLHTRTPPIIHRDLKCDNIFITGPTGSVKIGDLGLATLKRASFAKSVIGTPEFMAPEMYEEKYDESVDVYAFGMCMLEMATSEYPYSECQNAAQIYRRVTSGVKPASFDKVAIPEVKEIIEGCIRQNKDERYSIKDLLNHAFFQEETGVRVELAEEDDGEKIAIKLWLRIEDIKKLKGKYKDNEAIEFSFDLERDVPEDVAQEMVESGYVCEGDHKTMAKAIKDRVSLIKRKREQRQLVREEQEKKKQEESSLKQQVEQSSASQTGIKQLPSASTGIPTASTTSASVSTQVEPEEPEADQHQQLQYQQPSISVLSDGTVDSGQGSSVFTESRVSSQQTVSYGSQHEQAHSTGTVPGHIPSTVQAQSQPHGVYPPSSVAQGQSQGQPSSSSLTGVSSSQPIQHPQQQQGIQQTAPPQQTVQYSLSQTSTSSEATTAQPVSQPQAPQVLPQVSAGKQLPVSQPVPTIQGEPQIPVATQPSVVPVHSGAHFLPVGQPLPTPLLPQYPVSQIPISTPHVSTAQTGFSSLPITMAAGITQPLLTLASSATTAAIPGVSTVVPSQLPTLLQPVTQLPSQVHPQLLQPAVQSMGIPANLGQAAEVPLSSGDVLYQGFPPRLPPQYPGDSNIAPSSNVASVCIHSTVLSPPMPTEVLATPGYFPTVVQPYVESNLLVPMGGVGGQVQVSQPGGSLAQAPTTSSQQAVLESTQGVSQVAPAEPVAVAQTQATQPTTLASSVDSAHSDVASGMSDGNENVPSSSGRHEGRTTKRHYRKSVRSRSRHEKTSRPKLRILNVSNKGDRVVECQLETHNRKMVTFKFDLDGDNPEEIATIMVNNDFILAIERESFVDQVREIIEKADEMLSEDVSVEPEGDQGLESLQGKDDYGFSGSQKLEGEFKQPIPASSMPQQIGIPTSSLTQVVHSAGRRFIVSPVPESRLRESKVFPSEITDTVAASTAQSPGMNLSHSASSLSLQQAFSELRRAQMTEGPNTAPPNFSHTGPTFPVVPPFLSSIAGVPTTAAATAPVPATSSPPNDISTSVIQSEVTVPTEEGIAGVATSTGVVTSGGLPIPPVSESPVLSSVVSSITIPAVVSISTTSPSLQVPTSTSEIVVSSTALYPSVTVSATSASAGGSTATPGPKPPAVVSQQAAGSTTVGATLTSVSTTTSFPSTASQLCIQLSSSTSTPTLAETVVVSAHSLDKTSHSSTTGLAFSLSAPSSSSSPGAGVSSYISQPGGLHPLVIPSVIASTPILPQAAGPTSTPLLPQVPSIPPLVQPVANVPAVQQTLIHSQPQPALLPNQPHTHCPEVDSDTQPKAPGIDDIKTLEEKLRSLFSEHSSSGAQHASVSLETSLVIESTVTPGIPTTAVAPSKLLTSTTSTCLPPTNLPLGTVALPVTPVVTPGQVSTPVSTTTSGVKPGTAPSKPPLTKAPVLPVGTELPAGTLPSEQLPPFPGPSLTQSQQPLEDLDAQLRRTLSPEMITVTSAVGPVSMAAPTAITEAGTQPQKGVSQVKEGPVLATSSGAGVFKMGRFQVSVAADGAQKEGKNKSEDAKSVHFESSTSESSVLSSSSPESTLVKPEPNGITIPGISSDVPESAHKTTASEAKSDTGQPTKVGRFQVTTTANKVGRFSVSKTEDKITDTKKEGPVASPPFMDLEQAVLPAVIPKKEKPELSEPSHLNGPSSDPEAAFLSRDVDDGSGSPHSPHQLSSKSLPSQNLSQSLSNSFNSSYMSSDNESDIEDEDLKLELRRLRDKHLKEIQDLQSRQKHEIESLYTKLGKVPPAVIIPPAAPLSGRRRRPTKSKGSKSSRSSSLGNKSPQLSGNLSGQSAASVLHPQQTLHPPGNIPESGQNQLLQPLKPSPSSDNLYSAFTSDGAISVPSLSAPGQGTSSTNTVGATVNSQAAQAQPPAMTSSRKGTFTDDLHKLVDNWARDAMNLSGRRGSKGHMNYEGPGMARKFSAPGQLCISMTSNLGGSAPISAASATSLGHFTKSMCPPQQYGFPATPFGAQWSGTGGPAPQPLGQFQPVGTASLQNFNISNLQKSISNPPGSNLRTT
Sequence of Tyrosine-protein kinase ABL2 (P42684 whole entry): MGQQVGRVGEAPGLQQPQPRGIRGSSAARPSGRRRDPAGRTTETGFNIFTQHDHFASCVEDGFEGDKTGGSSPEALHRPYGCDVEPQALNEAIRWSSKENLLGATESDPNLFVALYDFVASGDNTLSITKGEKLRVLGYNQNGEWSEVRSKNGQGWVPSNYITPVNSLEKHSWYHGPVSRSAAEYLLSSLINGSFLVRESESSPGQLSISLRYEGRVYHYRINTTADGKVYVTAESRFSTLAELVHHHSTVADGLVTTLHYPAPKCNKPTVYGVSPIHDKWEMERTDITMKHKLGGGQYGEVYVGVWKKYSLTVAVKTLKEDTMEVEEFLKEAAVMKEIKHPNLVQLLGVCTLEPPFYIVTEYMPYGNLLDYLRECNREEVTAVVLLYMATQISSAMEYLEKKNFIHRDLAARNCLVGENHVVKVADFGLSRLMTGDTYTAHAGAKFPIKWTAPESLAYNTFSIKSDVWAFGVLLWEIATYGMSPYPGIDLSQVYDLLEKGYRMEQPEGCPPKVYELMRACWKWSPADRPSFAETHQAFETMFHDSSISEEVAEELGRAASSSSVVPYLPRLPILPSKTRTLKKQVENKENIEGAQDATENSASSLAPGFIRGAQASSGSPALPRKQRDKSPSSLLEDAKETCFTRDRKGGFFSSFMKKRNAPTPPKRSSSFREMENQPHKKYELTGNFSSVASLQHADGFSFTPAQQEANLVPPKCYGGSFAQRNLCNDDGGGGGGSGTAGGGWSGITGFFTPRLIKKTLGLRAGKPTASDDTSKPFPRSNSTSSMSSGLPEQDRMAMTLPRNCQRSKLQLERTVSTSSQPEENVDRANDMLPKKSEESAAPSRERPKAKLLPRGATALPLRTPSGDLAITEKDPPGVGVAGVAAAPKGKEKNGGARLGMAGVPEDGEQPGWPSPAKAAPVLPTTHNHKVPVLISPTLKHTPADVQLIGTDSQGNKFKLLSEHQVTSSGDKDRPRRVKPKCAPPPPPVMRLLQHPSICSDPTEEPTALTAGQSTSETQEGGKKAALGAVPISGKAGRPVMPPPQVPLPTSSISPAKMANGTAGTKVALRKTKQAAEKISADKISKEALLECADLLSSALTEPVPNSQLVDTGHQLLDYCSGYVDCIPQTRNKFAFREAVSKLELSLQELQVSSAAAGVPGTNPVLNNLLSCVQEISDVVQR
Sequence of Calcium/calmodulin-dependent protein kinase type 1 (Homo sapiens) (Q14012 whole entry, looked up): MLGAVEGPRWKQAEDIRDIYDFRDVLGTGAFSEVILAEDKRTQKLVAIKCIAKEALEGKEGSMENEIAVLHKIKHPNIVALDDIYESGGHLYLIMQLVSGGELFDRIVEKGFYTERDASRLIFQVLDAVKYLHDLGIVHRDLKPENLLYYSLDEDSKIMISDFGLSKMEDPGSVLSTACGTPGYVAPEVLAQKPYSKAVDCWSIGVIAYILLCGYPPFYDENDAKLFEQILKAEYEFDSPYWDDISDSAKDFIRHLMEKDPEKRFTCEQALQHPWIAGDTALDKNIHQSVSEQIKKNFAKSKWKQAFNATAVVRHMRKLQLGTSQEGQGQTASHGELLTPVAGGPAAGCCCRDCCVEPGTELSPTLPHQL
Sequence of Mitogen-activated protein kinase 10 (P53779 whole entry): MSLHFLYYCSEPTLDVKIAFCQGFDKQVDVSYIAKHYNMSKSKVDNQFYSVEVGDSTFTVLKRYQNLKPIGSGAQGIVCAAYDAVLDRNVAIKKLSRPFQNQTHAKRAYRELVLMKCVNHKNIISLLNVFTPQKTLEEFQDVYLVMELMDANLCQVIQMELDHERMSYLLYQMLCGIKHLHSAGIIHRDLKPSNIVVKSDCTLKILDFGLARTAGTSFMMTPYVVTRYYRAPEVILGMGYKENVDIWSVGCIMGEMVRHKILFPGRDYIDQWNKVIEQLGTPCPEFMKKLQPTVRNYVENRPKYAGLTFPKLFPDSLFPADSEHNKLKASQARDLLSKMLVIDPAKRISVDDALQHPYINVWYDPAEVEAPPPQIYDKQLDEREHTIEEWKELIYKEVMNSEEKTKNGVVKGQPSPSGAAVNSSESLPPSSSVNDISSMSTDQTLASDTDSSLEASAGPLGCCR

Regarding `CNc1cc(Oc2cc(C(=O)Nc3cc(N4CCN(C)CC4)cc(C(F)(F)F)c3)ccc2C)ncn1`, the inhibition in assay [1] was 30.2%.

Regarding `CCN1CCN(Cc2ccc(NC(=O)c3ccc(C)c(/C=C/c4cnc5[nH]ccc5c4OC)c3)cc2C(F)(F)F)CC1`, the inhibition in [2] was 14.3%; in assay [3], 21%; in assay [4], -4.9%; in [5], 7.9%; in assay [6], 37%; in [7] it was -3.2%. In addition, the inhibition in assay [8] is greater than 90%; in assay [9], 83.3%; in [10], 9.8%; in assay [11], 40.6%; in assay [12] it was 30.2%; in assay [13], 11.3%.

Take `CNc1cc(Oc2cc(C(=O)Nc3cc(-n4cnc(C)c4)cc(C(F)(F)F)c3)ccc2C)ncn1`: in the assay with GEN2.2, the inhibition entry was “inactive”. In assay [1], the inhibition turned out to be 50.2%.

As for `CCN1CCN(Cc2ccc(NC(=O)c3ccc(C)c(Oc4ccnc5[nH]ccc45)c3)cc2C(F)(F)F)CC1`, the inhibition in assay [2] is -5.5%; in assay [3] it was -3.9%; in [4], 9.9%; in [5] it was -3%; in [6] it was 69.7%; in assay [7] it was 6.7%. Also, the inhibition in assay [8] came out at 85.5%; in [9], 53.3%; in assay [10] it was 12.5%; in [11], 73.7%; in assay [12], 31.2%; in [13], 31.7%. Further, the inhibition entry with GEN2.2 was “Active”.

A word on the inhibition: it is the drop in the measured response relative to a control, in per cent.
